Screen size: about 370,000 compounds; about 1,200 (0.32%) were called active. Many of the other results were omitted from the sample, so actives are more common in it than they were. A number with no mark means an inactive call.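 Rule for the calls: active = inhibition above the mean of all tested compounds plus 3 SD, set per campaign (cut at about 25% in these data); inactive = the rest.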
Each compound was assayed against Tyrosyl-DNA phosphodiesterase 2 (Homo sapiens) (UniProt O95551) (assay: human TDP2 enzyme inhibitors, primary screen, biochemical, epi absorbance, recombinant enzyme (AID 720702;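 note: 0% = DMSO with enzyme and 100% = buffer with substrate but no TDP2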)). Details: recombinant TDP2, T5PNP hydrolysis, p-nitrophenol absorbance 415 nm; at 12.8 µM; active compounds read high.
Sequence of Tyrosyl-DNA phosphodiesterase 2 (Homo sapiens) (O95551 whole entry, looked up): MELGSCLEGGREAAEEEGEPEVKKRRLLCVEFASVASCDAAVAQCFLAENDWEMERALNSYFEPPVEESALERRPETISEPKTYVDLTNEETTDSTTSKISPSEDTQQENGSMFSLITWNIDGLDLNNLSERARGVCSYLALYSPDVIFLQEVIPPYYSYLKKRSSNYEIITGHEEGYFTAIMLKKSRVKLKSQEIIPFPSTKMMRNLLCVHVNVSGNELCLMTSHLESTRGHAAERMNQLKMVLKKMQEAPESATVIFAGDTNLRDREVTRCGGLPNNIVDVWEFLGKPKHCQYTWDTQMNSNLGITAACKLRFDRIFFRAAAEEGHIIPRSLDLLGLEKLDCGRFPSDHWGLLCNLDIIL
In short: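 Incubation: 2 h at 37 °C; Test system: recombinant human TDP2; Quantity: enzyme 120 nM; Read-out basis: percent inhibition; Medium: 50 mM Tris-HCl pH 7.5 with Mg2+, KCl, DTT, BSA; Repeats: single replicate; Compound: 12.8 µM single point, 1% DMSO; Signal: epi absorbance; Reagent: 5 mM T5PNP chromogenic substrate; Benchmarks: no-enzyme high, DMSO-plus-enzyme low.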
In the case of `CC[C@@H](CCC(=O)N(c1ccccc1)c1ccccc1)C1CC1`, the inhibition was -0.32%. Work on `COc1ccccc1/C=N/N1CCN(Cc2ccccc2Cl)CC1` yielded an inhibition of -9.24%. `O=C(NCc1ccccc1)[C@H]1CCCN1C(=O)[C@@H]1CCCN1C(=O)c1ccc(Cl)cc1Cl` showed an inhibition of -1.81%. `COc1ccccc1CN1CCN(Cc2cc(OC)c(OC)cc2OC)CC1` was tested, and the inhibition was 19%. `O=C(Nc1nccs1)C1CCN(S(=O)(=O)c2ccc(Cl)c(C(F)(F)F)c2)CC1` gave an inhibition of 1.48%. For `CC(C)Cn1c(N)c(C(=O)NCc2cccs2)c2nc3ccccc3nc21`, the inhibition was 62.4% (active). `O=C1CC[C@@]23CCCN2C(=O)CCC[C@H]3[C@H]1Cc1ccccc1` gave an inhibition of -5.11%. With `CCn1c(=O)n2n(c1=O)[C@@]1(C=C3CCCC[C@H]32)N=C(NC(=O)c2ccccc2)N(Cc2ccccc2)[C@H]1Cc1ccccc1` the inhibition was 4.32%. `CCN(CC(=O)NCc1cccs1)c1nnnn1-c1ccccc1` gave an inhibition of -4.19%. Work on `CCOC(=O)Cn1c2c(n(-c3ccc(F)cc3)c1=O)C=C(c1ccccc1)[C@@H](C)C(C(=O)N(C)C1CCCCC1)=C2` yielded an inhibition of -5.6%. Work on `O=C(NC1CCCC1)C1CSCCS(=O)(=O)N1Cc1ccccc1` (configuration not stated) yielded an inhibition of 7.85%. For `CCN(CC)C(=O)[C@H]1C[C@H](CC(=O)NCC23CC4CC(CC(C4)C2)C3)C(=O)N2CCc3c([nH]c4cc(CCC(=O)N(C)C)ccc34)[C@]12C`, the inhibition was -4.89%. For `CC(C)N1C(=O)C2C(C(=O)NC3CCCCC3)C3C=CC2(O3)C1C(=O)NC1CCCC1` (configuration not stated), the inhibition was 3.15%. `Nc1c(NCCc2ccccc2)c2ccccc2oc1=O` showed an inhibition of -16.4%. `CC(=O)CCS(=O)(=O)c1ccc(C)c(C)c1` showed an inhibition of -9.65%. `CCOC(=O)c1nc(N)sc1C(=O)OCC` showed an inhibition of -14.1%. Compound `CCOC(=O)N1CCC(C(N)=O)CC1` has an inhibition of 4.66%. Compound `CC1CCCC(NC(=O)c2cc(S(=O)(=O)N3CCCCC3)ccc2Cl)C1C` (configuration not stated) has an inhibition of 5.78%. For `COc1ccccc1CN1CCN(C(c2ccccc2)c2ccccc2)CC1`, the inhibition was 25.9% (active). In the case of `COCCNC(=O)c1ccc(S(=O)(=O)c2ccc(Cl)cc2)c(NC(C)=O)c1`, the inhibition was 27.5% (active). `O=[N+]([O-])c1ccc(NS(=O)(=O)c2ccccc2)c(Cl)c1` showed an inhibition of -17.4%. In the case of `COc1cc(OC)cc(C(=O)OCC(=O)Nc2sccc2C(N)=O)c1`, the inhibition was 28.2% (active). Work on `Cc1c(C)c(C)c(S(=O)(=O)N2CCC3(CC2)OCCO3)c(C)c1C` yielded an inhibition of 5.93%. Compound `C=CCN1C(=O)[C@@H](CC(=O)NCCCCc2ccccc2)[C@]2(C(=O)OCC)CCCCC/C=C/12` has an inhibition of 3.84%. In the case of `C=C(C)C#CC(Cc1ccccc1)N(CC1CC1)/C(N)=N/C(=O)OCc1ccccc1` (configuration not stated), the inhibition was 4.08%. In the case of `COc1ccc(C2Nc3ccccc3C(=O)N2Cc2cccs2)cc1COc1c(C)cccc1C` (configuration not stated), the inhibition was -6.88%. Compound `CSc1nnc(-c2ccncc2)n1CCCN1CCCC1=O` has an inhibition of 3.44%. Compound `Cc1ccc(-n2c(COc3ccccc3)nnc2SCC(=O)Nc2ccc3c(c2)OCCO3)cc1` has an inhibition of -5.97%. `N#Cc1ccc(C(=O)Nc2nc(-c3cccs3)c(C(=O)C(F)(F)F)s2)cc1` showed an inhibition of -0.4%. `COc1ccc(C2CC=C(C(=O)O)C(c3ccccc3F)N2S(=O)(=O)c2ccc(C)cc2)cc1OC` (configuration not stated) gave an inhibition of -4.62%. `O=C(c1ccccc1)c1ccc(-c2ccccc2C(=O)NC2CCCCN(Cc3ccc(Cl)cc3)C2=O)cc1` (configuration not stated) was tested, and the inhibition was 15.2%. `Cc1ccc(Cl)cc1NC(=O)CN1CCN(S(=O)(=O)N2CCOCC2)CC1` was tested, and the inhibition was 27.6% (active). With `Nn1cnnc1N/N=C/c1cc([N+](=O)[O-])c(Cl)cc1Cl` the inhibition was 39.5% (active). `COc1ccc(CCC(C)N2CCc3ccccc3C2)cc1` (configuration not stated) showed an inhibition of -2.33%. `O=C(Cn1ncc2c3ccccc3n(Cc3ccccc3)c2c1=O)NCCCN1CCOCC1` was tested, and the inhibition was 12.7%. For `CC(=O)c1ccc(S(=O)(=O)N2CCC3(CC2)OCCO3)cc1`, the inhibition was 25.2% (active). For `CCCS(=O)(=O)NC(=O)C1(C)CCN(C(=O)c2sccc2C)C1` (configuration not stated), the inhibition was -5.34%. `Cc1ccccc1Cn1c2ccccc2c2cnn(CC(=O)NCc3ccco3)c(=O)c21` was tested, and the inhibition was 24.5% (active). In the case of `O=C(NCc1ccccc1Cl)C1CCC(CNc2c(N3CCCCC3)c(=O)c2=O)CC1` (configuration not stated), the inhibition was 1.69%. With `Oc1ccc(N=Cc2c(O)ccc3ccccc23)cc1` the inhibition was 29.3% (active). `CC1Cc2nc(SCC(=O)Nc3ccccc3F)n(C)c(=O)c2S1` (configuration not stated) was tested, and the inhibition was 9.78%. For `COCCn1nnnc1C(c1ccccc1Cl)N1CCN(c2ccccc2OC)CC1` (configuration not stated), the inhibition was -10.8%. With `Clc1ccc(C2=CSC3=Nc4cccc5cccc(c45)N23)cc1` the inhibition was 65.8% (active). Compound `CC(=O)Nc1ccc(S(=O)(=O)NC(C)C(=O)OCCOc2ccc(F)cc2)cc1` (configuration not stated) has an inhibition of 3.48%. For `COc1ccc(-c2csc(Nc3ccc(O)cc3)n2)cc1`, the inhibition was 26.4% (active). With `Cc1sc2nc(SCC(=O)c3ccc(O)c(O)c3)n(Cc3ccco3)c(=O)c2c1C` the inhibition was -1.34%. `COC(CNC(=O)[C@H](Cc1ccccc1)NC1(C(=O)NC2CCCCC2)CCCCC1)OC` showed an inhibition of -1.87%. With `CCC(=O)Nc1ccc2nn(-c3ccc(F)cc3)nc2c1` the inhibition was -12.3%. In the case of `O/N=C(\C[n+]1ccccc1)c1ccc(Br)cc1`, the inhibition was -4.49%. With `COC(=O)[C@@]12CCCCC3=C1N(CCC3)C(=O)[C@H]2CC(=O)NCc1cccc2ccccc12` the inhibition was 15.1%. For `COc1ccc2c(c1)c(=Cc1ccc(N(C)C)cc1)c1cc(-c3ccccc3)[n+](C)n12`, the inhibition was 28.4% (active). `CCn1c(SCC(C)=O)nc2sc3c(c2c1=O)CCCC3` was tested, and the inhibition was -7.52%. Work on `CC(C)(C)NC(=O)C(c1cccnc1)N(C(=O)c1cnco1)c1ccc(C(C)(C)C)cc1` (configuration not stated) yielded an inhibition of 6.07%. Work on `CCCCC(=O)N[C@@H]1CC[C@@]23CCCN2C(=O)CCC[C@H]3[C@H]1C` yielded an inhibition of -3.42%. In the case of `C=CCn1c(=S)sc2c(=O)[nH]c(C)nc21`, the inhibition was 0.69%. Work on `O=C(CN1C(=O)CSC1=O)N1CCCC(Nc2ccc(F)cc2)C1` (configuration not stated) yielded an inhibition of -8.75%. Work on `COc1cccc(OC)c1CN(C)C(=O)c1cnccc1C(F)(F)F` yielded an inhibition of -13.4%.
